From ChEMBL document CHEMBL3621201, “Improving the Selectivity of Engineered Protease Inhibitors: Optimizing the P2 Prime Residue Using a Versatile Cyclic Peptide Library” (J Med Chem, 2015)
Calls of active or inactive are those of the source. The calls are words filed in the database; no cut-off is given here. Bridge positions count the residues as written; N and C are the ends. Peptide text beside a SMILES is read from it.

Assays:
Plasminogen [1] = molecular target: T1, Plasminogen (Homo sapiens, UniProt P00747); experiment: Inhibition of plasmin (unknown origin) using Ac-RM(O2)YRpNA substrate by spectrophotometry method
Procedure, shortened: (§1)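 Inhibition constants were measured in 0.1 M Tris pH 8.0, 0.1 M NaCl, 0.005% Triton X-100 with 100 µM peptide-pNA substrate. Protease-specific additives were also included. Absorbance at 405 nm was read every 10 s over 300 s. Rates were compared with no-inhibitor controls, and Morrison Ki was fitted by non-linear regression.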

Trypsin [2] = molecular target: T2, Trypsin (Homo sapiens, UniProt P07477+P07478+P35030); experiment: Inhibition of beta-trypsin (unknown origin) using Bz-FVRpNA substrate by spectrophotometry method; assay type: protein assay; procedure, shortened: as §1
Prothrombin [3] = molecular target: T3, Prothrombin (Homo sapiens, UniProt P00734); experiment: Inhibition of alpha-thrombin (unknown origin) using Ac-ATPRpNA substrate by spectrophotometry method; procedure, shortened: as §1
Kallikrein-4 [4] = molecular target: T4, Kallikrein-4 (Homo sapiens, UniProt Q9Y5K2); experiment: Inhibition of KLK4 (unknown origin) expressed in Sf9 cells using FVQRpNA substrate by spectrophotometry method; procedure, shortened: as §1
Kallikrein-5 = molecular target: T5, Kallikrein-5 (Homo sapiens, UniProt Q9Y337); experiment: Inhibition of KLK5 (unknown origin) expressed in Pichia pastoris X33 using Ac-YRSR-pNA by spectrophotometry method; procedure, shortened: as §1
T5 sequence (Q9Y337 whole entry): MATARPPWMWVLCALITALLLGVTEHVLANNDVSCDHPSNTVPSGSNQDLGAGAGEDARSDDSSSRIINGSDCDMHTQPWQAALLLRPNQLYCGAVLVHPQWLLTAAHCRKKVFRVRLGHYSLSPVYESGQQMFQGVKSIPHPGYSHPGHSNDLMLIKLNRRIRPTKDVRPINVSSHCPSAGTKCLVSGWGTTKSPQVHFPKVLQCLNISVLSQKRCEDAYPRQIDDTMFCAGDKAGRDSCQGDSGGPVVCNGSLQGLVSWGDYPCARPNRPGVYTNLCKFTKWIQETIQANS

[5] = molecular target: Coagulation factor XI (Homo sapiens) (UniProt P03951); experiment: Inhibition of factor 11a (unknown origin) at 10 uM using Bz-FVRpNA substrate by spectrophotometry method
[6] = molecular target: Coagulation factor X (Homo sapiens) (UniProt P00742); experiment: Inhibition of factor 10a (unknown origin) at 50 uM using Ac-QRSRpNA substrate by spectrophotometry method
[7] = molecular target: T6, Suppressor of tumorigenicity 14 protein (Homo sapiens) (UniProt Q9Y5Y6); experiment: Inhibition of matriptase (unknown origin) at 10 uM using Ac-RQFRpNA substrate by spectrophotometry method
T6 sequence (whole entry): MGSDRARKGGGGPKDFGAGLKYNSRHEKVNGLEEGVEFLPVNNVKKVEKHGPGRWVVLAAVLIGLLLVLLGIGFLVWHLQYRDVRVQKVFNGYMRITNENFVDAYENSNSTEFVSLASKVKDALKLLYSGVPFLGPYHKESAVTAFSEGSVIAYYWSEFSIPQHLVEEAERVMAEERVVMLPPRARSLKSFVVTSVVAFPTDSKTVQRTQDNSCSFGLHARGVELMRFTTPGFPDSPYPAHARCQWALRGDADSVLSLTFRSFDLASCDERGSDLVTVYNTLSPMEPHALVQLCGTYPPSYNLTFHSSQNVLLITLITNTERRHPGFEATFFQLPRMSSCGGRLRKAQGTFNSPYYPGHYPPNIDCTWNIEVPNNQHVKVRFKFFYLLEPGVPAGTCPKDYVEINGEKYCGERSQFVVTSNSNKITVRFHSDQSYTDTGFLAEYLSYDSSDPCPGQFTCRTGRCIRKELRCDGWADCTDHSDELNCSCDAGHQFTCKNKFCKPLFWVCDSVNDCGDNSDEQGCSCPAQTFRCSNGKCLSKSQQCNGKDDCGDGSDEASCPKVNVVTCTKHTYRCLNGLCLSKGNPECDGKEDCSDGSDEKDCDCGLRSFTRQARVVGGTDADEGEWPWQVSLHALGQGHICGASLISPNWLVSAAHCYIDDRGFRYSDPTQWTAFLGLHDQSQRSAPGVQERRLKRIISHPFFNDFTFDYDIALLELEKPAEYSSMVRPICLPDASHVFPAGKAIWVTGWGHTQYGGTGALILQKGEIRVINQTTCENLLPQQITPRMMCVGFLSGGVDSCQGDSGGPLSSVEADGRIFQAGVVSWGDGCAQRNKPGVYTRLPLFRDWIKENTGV

Kallikrein-4 [8] = molecular target: T4, Kallikrein-4; experiment: Inhibition of KLK4 (unknown origin) expressed in Sf9 cells at 25 nM using FVQRpNA substrate by spectrophotometry method
[9] = molecular target: Serine protease 1 (Homo sapiens) (UniProt P07477); experiment: Inhibition of beta-trypsin (unknown origin) at 25 nM using Bz-FVRpNA substrate by spectrophotometry method
Plasminogen [10] = molecular target: T1, Plasminogen; experiment: Inhibition of plasmin (unknown origin) at 50 uM using Ac-RM(O2)YRpNA substrate by spectrophotometry method
Homo sapiens = species: Homo sapiens; experiment: Inhibition of alpha chymotrypsin (unknown origin) at 25 uM using Ac-GRPY-pNA by spectrophotometry method
Kallikrein-7 [11] = molecular target: T7, Kallikrein-7 (Homo sapiens, UniProt P49862); experiment: Inhibition of KLK7 (unknown origin) expressed in Pichia pastoris X33 using KHLY-pNA substrate by spectrophotometry method; procedure, shortened: as §1
Target sequence in this assay (P49862 whole entry): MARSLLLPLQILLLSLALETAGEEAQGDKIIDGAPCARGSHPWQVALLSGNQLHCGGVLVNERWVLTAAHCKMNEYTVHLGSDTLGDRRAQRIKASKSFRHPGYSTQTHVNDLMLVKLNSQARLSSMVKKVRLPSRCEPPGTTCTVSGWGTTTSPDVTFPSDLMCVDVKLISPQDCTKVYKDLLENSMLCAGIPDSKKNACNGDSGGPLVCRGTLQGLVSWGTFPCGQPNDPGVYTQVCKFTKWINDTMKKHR

[12] = molecular target: T8, Coagulation factor XII (Homo sapiens) (UniProt P00748); experiment: Inhibition of factor 12a-alpha (unknown origin) at 10 uM using Ac-QRFRpNA substrate by spectrophotometry method
T8 sequence (whole entry): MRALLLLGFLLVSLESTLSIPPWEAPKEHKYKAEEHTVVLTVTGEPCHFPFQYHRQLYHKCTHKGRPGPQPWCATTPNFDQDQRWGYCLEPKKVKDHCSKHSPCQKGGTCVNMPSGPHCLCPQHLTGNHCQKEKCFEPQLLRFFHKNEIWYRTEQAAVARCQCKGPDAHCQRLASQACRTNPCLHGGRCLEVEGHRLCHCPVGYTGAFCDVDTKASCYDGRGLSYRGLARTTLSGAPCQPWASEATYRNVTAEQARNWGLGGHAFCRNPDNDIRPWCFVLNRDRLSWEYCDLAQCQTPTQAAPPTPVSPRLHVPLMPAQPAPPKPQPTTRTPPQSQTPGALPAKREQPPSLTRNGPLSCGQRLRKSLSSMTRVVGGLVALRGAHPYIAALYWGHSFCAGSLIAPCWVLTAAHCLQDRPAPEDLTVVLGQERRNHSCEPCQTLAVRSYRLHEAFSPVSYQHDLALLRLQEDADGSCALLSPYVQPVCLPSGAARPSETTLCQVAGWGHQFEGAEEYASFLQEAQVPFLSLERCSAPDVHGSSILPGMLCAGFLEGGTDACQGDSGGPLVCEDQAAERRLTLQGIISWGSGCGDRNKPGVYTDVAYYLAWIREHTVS

Trypsin [13] = molecular target: T2, Trypsin; experiment: Inhibition of trypsin (unknown origin); assay type: protein assay
Kallikrein-7 [14] = molecular target: T7, Kallikrein-7; experiment: Inhibition of KLK7 (unknown origin) expressed in Pichia pastoris X33 at 200 nM using KHLY-pNA substrate by spectrophotometry method
Target sequence in this assay (P49862 30-253 limits assumed): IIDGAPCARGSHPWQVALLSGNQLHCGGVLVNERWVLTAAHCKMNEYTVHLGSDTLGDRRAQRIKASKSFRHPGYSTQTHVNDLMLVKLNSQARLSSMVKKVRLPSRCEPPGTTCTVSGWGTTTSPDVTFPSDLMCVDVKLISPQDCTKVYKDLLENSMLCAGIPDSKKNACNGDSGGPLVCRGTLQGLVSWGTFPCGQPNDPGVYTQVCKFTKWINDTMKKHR

Prothrombin [15] = molecular target: T3, Prothrombin; experiment: Inhibition of alpha-thrombin (unknown origin) at 25 uM using Ac-ATPRpNA substrate by spectrophotometry method
[16] = molecular target: Kallikrein-5 (Homo sapiens) (UniProt Q9Y337); experiment: Inhibition of KLK5 (unknown origin) expressed in Pichia pastoris X33 at 50 nM using Ac-YRSR-pNA by spectrophotometry method

T1 sequence (P00747 97-580 limits assumed): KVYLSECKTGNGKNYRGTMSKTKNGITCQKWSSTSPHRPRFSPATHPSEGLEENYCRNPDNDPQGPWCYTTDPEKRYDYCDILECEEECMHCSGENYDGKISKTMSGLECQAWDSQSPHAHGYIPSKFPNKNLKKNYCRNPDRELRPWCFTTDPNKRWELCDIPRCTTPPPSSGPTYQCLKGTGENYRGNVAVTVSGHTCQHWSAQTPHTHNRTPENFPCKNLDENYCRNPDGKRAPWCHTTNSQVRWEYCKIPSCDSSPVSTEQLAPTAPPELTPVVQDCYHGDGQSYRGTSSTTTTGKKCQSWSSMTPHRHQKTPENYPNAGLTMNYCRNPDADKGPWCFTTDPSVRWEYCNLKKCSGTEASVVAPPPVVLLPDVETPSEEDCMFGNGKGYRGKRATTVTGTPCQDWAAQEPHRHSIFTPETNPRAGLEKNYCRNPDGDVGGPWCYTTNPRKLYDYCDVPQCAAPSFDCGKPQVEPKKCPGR
T1 sequence (P00747 581-810 limits assumed): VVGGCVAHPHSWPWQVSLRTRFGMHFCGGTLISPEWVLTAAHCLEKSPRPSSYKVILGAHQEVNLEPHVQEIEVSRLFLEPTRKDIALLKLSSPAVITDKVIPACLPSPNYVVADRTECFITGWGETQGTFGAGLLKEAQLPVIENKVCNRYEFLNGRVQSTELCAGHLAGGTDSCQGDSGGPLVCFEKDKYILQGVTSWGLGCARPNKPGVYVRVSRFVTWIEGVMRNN
T4 sequence (Q9Y5K2 whole entry): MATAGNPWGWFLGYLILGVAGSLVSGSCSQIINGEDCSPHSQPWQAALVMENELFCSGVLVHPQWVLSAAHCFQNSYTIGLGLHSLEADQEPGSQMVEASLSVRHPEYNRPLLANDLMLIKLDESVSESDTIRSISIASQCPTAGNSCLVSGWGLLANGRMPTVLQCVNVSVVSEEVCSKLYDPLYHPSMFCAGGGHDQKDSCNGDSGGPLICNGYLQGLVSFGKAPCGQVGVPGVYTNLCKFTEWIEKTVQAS
Sequence of Coagulation factor XI (Homo sapiens) (P03951 19-387 limits assumed): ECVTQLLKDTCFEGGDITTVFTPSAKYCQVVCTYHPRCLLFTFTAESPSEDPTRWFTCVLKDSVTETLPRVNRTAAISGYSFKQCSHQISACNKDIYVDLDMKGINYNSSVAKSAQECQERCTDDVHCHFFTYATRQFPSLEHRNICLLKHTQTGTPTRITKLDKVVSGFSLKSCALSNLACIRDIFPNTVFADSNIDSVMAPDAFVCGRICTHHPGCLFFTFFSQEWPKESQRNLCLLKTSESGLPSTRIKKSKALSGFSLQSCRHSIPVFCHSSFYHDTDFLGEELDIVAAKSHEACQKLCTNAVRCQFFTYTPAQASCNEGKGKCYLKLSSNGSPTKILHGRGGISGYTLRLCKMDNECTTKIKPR
Sequence of Coagulation factor XI (Homo sapiens) (P03951 388-625 limits assumed): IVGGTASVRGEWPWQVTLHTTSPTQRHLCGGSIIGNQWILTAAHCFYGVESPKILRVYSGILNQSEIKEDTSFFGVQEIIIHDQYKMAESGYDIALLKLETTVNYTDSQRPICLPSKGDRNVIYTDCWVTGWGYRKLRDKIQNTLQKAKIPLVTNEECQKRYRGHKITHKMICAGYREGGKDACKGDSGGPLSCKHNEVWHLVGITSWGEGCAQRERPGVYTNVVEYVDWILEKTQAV
Sequence of Serine protease 1 (Homo sapiens) (P07477 whole entry): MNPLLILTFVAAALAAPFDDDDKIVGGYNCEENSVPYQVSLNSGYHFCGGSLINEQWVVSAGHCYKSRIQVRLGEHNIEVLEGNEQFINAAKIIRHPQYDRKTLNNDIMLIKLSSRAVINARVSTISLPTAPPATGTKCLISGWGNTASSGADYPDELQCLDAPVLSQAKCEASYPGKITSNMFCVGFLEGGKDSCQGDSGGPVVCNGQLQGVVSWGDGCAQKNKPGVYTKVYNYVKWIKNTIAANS
Sequence of Coagulation factor X (Homo sapiens) (P00742 41-179 limits assumed): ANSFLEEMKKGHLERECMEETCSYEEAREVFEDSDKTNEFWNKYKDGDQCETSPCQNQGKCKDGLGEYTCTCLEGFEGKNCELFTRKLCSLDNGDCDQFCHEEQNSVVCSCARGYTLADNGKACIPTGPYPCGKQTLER
Sequence of Coagulation factor X (Homo sapiens) (P00742 235-488 limits assumed): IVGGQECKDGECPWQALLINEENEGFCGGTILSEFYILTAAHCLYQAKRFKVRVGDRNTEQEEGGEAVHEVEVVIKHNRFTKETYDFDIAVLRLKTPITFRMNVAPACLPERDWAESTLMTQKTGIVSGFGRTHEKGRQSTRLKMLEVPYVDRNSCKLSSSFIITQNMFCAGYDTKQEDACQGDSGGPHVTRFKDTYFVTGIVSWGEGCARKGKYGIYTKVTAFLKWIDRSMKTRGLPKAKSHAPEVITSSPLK

Row | Compound | Ki (Plasminogen [1]) [nM] | Ki (Trypsin [2]) [nM] | Ki (Prothrombin [3]) [nM] | Ki (Kallikrein-5) [nM] | inhibition [7] [%] | inhibition (Kallikrein-4 [8]) | also measured
1 | CC[C@H](C)[C@@H]1NC(=O)[C@@H]2CCCN2C(=O)[C@@H]2CCCN2C(=O)[C@H]([C@@H](C)CC)NC(=O)[C@H](CO)NC(=O)[C@H](CCCNC(=N)N)NC(=O)[C@H]([C@@H](C)O)NC(=O)[C@@H]2CSSC[C@H](NC1=O)C(=O)N[C@@H](Cc1ccccc1)C(=O)N1CCC[C@H]1C(=O)N[C@H](C(=O)O)CC(=O)NCC(=O)N[C@@H](CCCNC(=N)N)C(=O)N2 (GRCTRSIPPICFPD-OH; disulfide 3-11; lactam N-14) | 121 | 0.03 | 381 | – | – | – | –
2 | CC[C@H](C)[C@@H]1NC(=O)[C@@H]2CCCN2C(=O)[C@@H]2CCCN2C(=O)[C@H](Cc2ccc(O)cc2)NC(=O)[C@H](CO)NC(=O)[C@H](CCCNC(=N)N)NC(=O)[C@H]([C@@H](C)O)NC(=O)[C@@H]2CSSC[C@H](NC1=O)C(=O)N[C@@H](Cc1ccccc1)C(=O)N1CCC[C@H]1C(=O)N[C@H](C(=O)O)CC(=O)NCC(=O)N[C@@H](CCCNC(=N)N)C(=O)N2 (GRCTRSYPPICFPD-OH; disulfide 3-11; lactam N-14) | 549 | 0.16 | 214 | – | – | – | –
3 | C[C@@H](O)[C@@H]1NC(=O)[C@@H](NC(=O)[C@H](CCCNC(=N)N)NC(=O)CN)CSSC[C@@H](C(=O)N[C@@H](Cc2cnc[nH]2)C(=O)O)NC(=O)[C@H](CCCNC(=N)N)NC(=O)[C@@H]2CCCN2C(=O)[C@@H]2CCCN2C(=O)[C@H](CC(=O)O)NC(=O)[C@H](CO)NC(=O)[C@H](CCCCN)NC1=O (H-GRCTKSDPPRCH-OH; disulfide 3-11) | 17100 | 2830 | > 50000 | – | – | – | –
4 | CC[C@H](C)[C@@H]1NC(=O)[C@@H]2CSSC[C@H](NC(=O)[C@H]([C@@H](C)CC)NC(=O)[C@@H]3CCCN3C(=O)[C@@H]3CCCN3C(=O)[C@H]([C@@H](C)CC)NC(=O)[C@H](CO)NC(=O)[C@H](CCCNC(=N)N)NC1=O)C(=O)N[C@@H](CC(N)=O)C(=O)N1CCC[C@H]1C(=O)N[C@@H](CC(N)=O)C(=O)NCC(=O)N[C@@H](Cc1c[nH]c3ccccc13)C(=O)N2 (cyclo(CIRSIPPICNPNGW); disulfide 1-9) | – | 379 | – | 362 | – | – | Ki (Kallikrein-4 [4]): 9 nM
5 | CC[C@H](C)[C@@H]1NC(=O)[C@@H]2CSSC[C@H](NC(=O)[C@H]([C@@H](C)CC)NC(=O)[C@@H]3CCCN3C(=O)[C@@H]3CCCN3C(=O)[C@H](CCCCN)NC(=O)[C@H](CO)NC(=O)[C@H](CCCNC(=N)N)NC1=O)C(=O)N[C@@H](CC(N)=O)C(=O)N1CCC[C@H]1C(=O)N[C@@H](CC(N)=O)C(=O)NCC(=O)N[C@@H](Cc1c[nH]c3ccccc13)C(=O)N2 (cyclo(CIRSKPPICNPNGW); disulfide 1-9) | – | 3200 | – | > 50000 | – | – | Ki (Kallikrein-4 [4]): 19.9 nM
6 | CC[C@H](C)[C@@H]1NC(=O)[C@@H]2CCCN2C(=O)[C@@H]2CCCN2C(=O)[C@H](Cc2ccc(O)cc2)NC(=O)[C@H](CO)NC(=O)[C@H](CCCNC(=N)N)NC(=O)[C@H]([C@@H](C)O)NC(=O)[C@@H]2CSSC[C@H](NC1=O)C(=O)N[C@@H](CC(N)=O)C(=O)N1CCC[C@H]1C(=O)N[C@@H](CC(N)=O)C(=O)NCC(=O)N[C@@H]([C@@H](C)O)C(=O)N2 (cyclo(CNPNGTCTRSYPPI); disulfide 1-7) | – | – | – | – | – | – | inhibition [6]: 26%; inhibition [12]: 75%; inhibition (Prothrombin [15]): 62%; inhibition [16]: Active

The next lines start with results.

Row | Ki (Plasminogen [1]) [nM] | Ki (Trypsin [2]) [nM] | Ki (Prothrombin [3]) [nM] | Ki (Kallikrein-5) [nM] | inhibition [7] [%] | inhibition (Kallikrein-4 [8]) | Compound | also measured
7 | – | – | – | – | 29 | inactive | CC[C@H](C)[C@@H]1NC(=O)[C@@H]2CCCN2C(=O)[C@@H]2CCCN2C(=O)[C@H](CC(=O)O)NC(=O)[C@H](CO)NC(=O)[C@H](CCCNC(=N)N)NC(=O)[C@H]([C@@H](C)O)NC(=O)[C@@H]2CSSC[C@H](NC1=O)C(=O)N[C@@H](CC(N)=O)C(=O)N1CCC[C@H]1C(=O)N[C@@H](CC(N)=O)C(=O)NCC(=O)N[C@@H]([C@@H](C)O)C(=O)N2 (cyclo(CNPNGTCTRSDPPI); disulfide 1-7) | inhibition [5]: 34%; inhibition [6]: 31%; inhibition [9]: inactive
8 | – | – | – | 2.1 | 41 | Active | CC[C@H](C)[C@@H]1NC(=O)[C@@H]2CCCN2C(=O)[C@@H]2CCCN2C(=O)[C@H]([C@@H](C)CC)NC(=O)[C@H](CO)NC(=O)[C@H](CCCNC(=N)N)NC(=O)[C@H]([C@@H](C)O)NC(=O)[C@@H]2CSSC[C@H](NC1=O)C(=O)N[C@@H](CC(N)=O)C(=O)N1CCC[C@H]1C(=O)N[C@@H](CC(N)=O)C(=O)NCC(=O)N[C@@H]([C@@H](C)O)C(=O)N2 (cyclo(CNPNGTCTRSIPPI); disulfide 1-7) | inhibition (Plasminogen [10]): 50%; inhibition [5]: 47%; inhibition (Homo sapiens): 60%; Ki (Kallikrein-7 [11]): 16.8 nM; inhibition [12]: 85%; inhibition [9]: 80%; Ki (Trypsin [13]): 0.7 nM
9 | – | – | – | 5.2 | 37 | Active | CC[C@H](C)[C@@H]1NC(=O)[C@@H]2CCCN2C(=O)[C@@H]2CCCN2C(=O)[C@H](CC(N)=O)NC(=O)[C@H](CO)NC(=O)[C@H](CCCNC(=N)N)NC(=O)[C@H]([C@@H](C)O)NC(=O)[C@@H]2CSSC[C@H](NC1=O)C(=O)N[C@@H](CC(N)=O)C(=O)N1CCC[C@H]1C(=O)N[C@@H](CC(N)=O)C(=O)NCC(=O)N[C@@H]([C@@H](C)O)C(=O)N2 (cyclo(CNPNGTCTRSNPPI); disulfide 1-7) | inhibition (Kallikrein-7 [14]): 97%; Ki (Kallikrein-7 [11]): 0.8 nM; inhibition (Prothrombin [15]): 49%; inhibition [16]: 93%
